Test results as given in PubChem BioAssay AID463191 (Sanford-Burnham Center for Chemical Genomics, 2010).
Active and inactive are the calls of the source.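 Rule for the calls: active = compounds whose mean IC50 across repeat dose response tests falls below a set limit; inactive = the rest.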

Tested on: AML12 mouse hepatocytes, BODIPY lipid droplet imaging
Assay: potency against lipid droplet buildup in liver cells – imaging, AML12 mouse hepatocytes, high-content, dose response (AID 463191)
Conditions: cells loaded with 100 µM oleic acid
In short: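 Test system: AML12 mouse hepatocyte cell line, lipid droplet imaging. Compound: Seven-point series from 32 to 0.5 µM, 0.32% DMSO. Incubation: cells grown about 20 h at 37 °C, then overnight compound exposure.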

CCNC(=S)N1CCc2cc(OC)c(OC)cc2C1COc1ccc(F)cc1 (stereo not drawn) was tested, and the IC50 was 2280 nM.
In the case of COc1ccc(Cl)cc1NC(=O)CN(C)C(=O)CCCc1c[nH]c2ccccc12, the IC50 is reported as 2300 nM.
In the case of CCOc1ccc(CCNC(=O)CCS(=O)(=O)c2ccc(OC)cc2)cc1OCC, the IC50 is reported as 2720 nM.
COCc1ccc(C(=O)NC2CCCc3c2cnn3-c2ccc(C)c(C)c2)o1 (stereo not drawn) showed an IC50 of 2440 nM.
In the case of CCOc1ccc(CCNC(=O)c2c(C)nn(-c3ccccc3)c2Cl)cc1OCC, the IC50 is reported as 7560 nM (inactive).
For CCOc1ccc(CCNC(=O)Nc2cccc(OC)c2)cc1OCC, the IC50 was less than 500 nM.
Molecule CCCOc1ccc(/C=N/Nc2ccccc2[N+](=O)[O-])c(OCCC)c1 has an IC50 of less than 500 nM.
Work on CCOc1ccc(CCNC(=O)C2CC=CCC2C(=O)OC(C)C)cc1OCC (stereo not drawn) yielded an IC50 of 746 nM.
For O=C(CSCC(=O)N1CCCc2ccccc21)Nc1nc(-c2ccccc2)cs1, the IC50 was 4240 nM.
CCOc1ccc(CN(C)C(=O)CNC(=O)c2ccc3ccccc3c2)cc1OC showed an IC50 of 809 nM.
Molecule CCOc1ccc(CCNC(=O)CSc2cc(=O)n(C)c3cc(Cl)ccc23)cc1OCC has an IC50 of 708 nM.
With C=CCOc1ccc(-c2nc3c(c(=O)[nH]c(=O)n3Cc3ccccc3)n2CCCOC)cc1 the IC50 was 2980 nM.
With COc1ccc(C(=O)CCC(=O)NCCc2c[nH]c3ccccc23)cc1OC the IC50 was 2120 nM.
In the case of O=C(Cc1coc2ccc3ccccc3c12)NC1CCCc2ccccc21 (stereo not drawn), the IC50 is reported as 4390 nM.
CCOc1ccccc1NC(=O)N1CCCC1C(=O)Nc1ccc(-n2cnnn2)c(C)c1 (stereo not drawn) gave an IC50 of 1420 nM.
For CCOc1cc2c(cc1OCC)C(c1ccccc1OC)OC(=O)C2 (stereo not drawn), the IC50 was > 32000 nM (inactive).
With Cc1cc(C)cc(NC(=O)CCC(=O)Nc2cc(C)on2)c1 the IC50 was 7620 nM (inactive).
COc1cc(NC(=O)c2cccs2)c(OC)cc1NC(=O)CCC(=O)Nc1ccc(C)cc1 was tested, and the IC50 was 790 nM.
For Cc1cccc(NC(=O)CSc2nnc(C)c(=O)n2N)c1, the IC50 was 6650 nM (inactive).
In the case of CCc1nn2c(N3CCOCC3)cc(C)nc2c1-c1ccc(F)cc1, the IC50 is reported as less than 500 nM.
CCOc1cc2c(cc1OCC)C(c1ccc(OC)cc1)N(c1ccccc1)C(=O)C2 (stereo not drawn) was tested, and the IC50 was > 32000 nM (inactive).
COc1ccc(NC(=O)CSc2nc3ccccc3nc2N2CCCCC2)cc1 was tested, and the IC50 was 1180 nM.
CCOC(=O)c1cc(CC)sc1NC(=O)C1CC(=O)NN1Cc1ccccc1 (stereo not drawn) gave an IC50 of 573 nM.
COc1cccc(NC(=O)CCC(=O)Nc2cc(OC)c(NC(=O)c3cccs3)cc2OC)c1 was tested, and the IC50 was 754 nM.
With CC1CCN(C2=C(NS(=O)(=O)c3ccc(Br)cc3)C(=O)c3ccccc3C2=O)CC1 the IC50 was 703 nM.
COc1ccc(C(=O)OCC(=O)NC(C)CCc2ccccc2)c(OC)c1 (stereo not drawn) was tested, and the IC50 was 10600 nM (inactive).
CCOC(=O)c1ccc(S(=O)(=O)NCC(c2ccc(N(C)C)cc2)c2c[nH]c3ccccc23)cc1 (stereo not drawn) was tested, and the IC50 was 927 nM.
CCOc1ccc(C(=O)OCC(=O)Nc2cc(C)on2)cc1OCC gave an IC50 of 1800 nM.
O=C(Cc1cccc2ccccc12)Nc1nc(-c2cccc([N+](=O)[O-])c2)cs1 gave an IC50 of 4300 nM.
CC1Cc2cc(S(=O)(=O)NCCC(=O)N(C)Cc3ccccc3)ccc2N1C(=O)C1CC1 (stereo not drawn) was tested, and the IC50 was 7520 nM (inactive).
For CCCCn1c(N)c(-c2nc3ccccc3s2)c2c([N+](=O)[O-])nn(CC)c(=O)c21, the IC50 was 9330 nM (inactive).
With CCOc1ccc(CCNC(=O)COC(=O)/C=C/c2ccc(OCC#N)c(OC)c2)cc1OCC the IC50 was 21000 nM (inactive).
CCN(CC(=O)Nc1c(F)cccc1F)C(=O)CCCc1c[nH]c2ccccc12 gave an IC50 of 1890 nM.
CCOc1ccc(CCNC(=O)C2CC(=O)N(Cc3ccc(OC)cc3)C2)cc1OCC (stereo not drawn) was tested, and the IC50 was 3810 nM.
Cc1cc(C)cc(NC(=O)CSc2nc3ccccc3nc2N2CCCC2)c1 was tested, and the IC50 was 2110 nM.
For COc1ccc(-c2csc(NNC3=NCCCCC3)n2)cc1, the IC50 was 1420 nM.
Molecule Cc1ccc(CNC(=O)c2ccc(N3CCC4(CC3)CC(c3ccccc3)=NO4)c(N)c2)cc1 has an IC50 of 3450 nM.
With COc1ccc(C(=O)NC2CCCc3c2cnn3-c2cccc(C)c2C)o1 (stereo not drawn) the IC50 was 2560 nM.
CC(C)Oc1ccc(C(=O)OC(C)C(=O)Nc2nc(-c3cccc([N+](=O)[O-])c3)cs2)cc1 (stereo not drawn) was tested, and the IC50 was 866 nM.
COc1ccc(NC(=O)CSc2nc3ccccc3nc2N2CCCC2)cc1Cl was tested, and the IC50 was 2850 nM.
CCOc1ccc(CCNC(=O)c2cccs2)cc1OCC showed an IC50 of 2350 nM.
In the case of COc1ccc(C(C(=O)NC2CCCC2)N(CCC(C)C)C(=O)CCC(=O)Nc2cc(C)on2)cc1 (stereo not drawn), the IC50 is reported as 5900 nM (inactive).
Work on CC1CCCN(C(=O)c2ccc3c(c2NCCO)C(=O)c2ccccc2C3=O)C1 (stereo not drawn) yielded an IC50 of 765 nM.
CCOc1ccc(C2=NNC(c3cccs3)=Nc3ccc(OC)cc32)cc1OCC was tested, and the IC50 was 8700 nM (inactive).
CCOC(=O)N1CCN(C(=O)CSCC(=O)Nc2nc(-c3ccc(-c4ccccc4)cc3)cs2)CC1 was tested, and the IC50 was 14200 nM (inactive).
COc1ccc(C2(c3ccc(OC)cc3)NC(=O)N(CC(=O)Nc3ccccc3C)C2=O)cc1 showed an IC50 of 1520 nM.
COC(=O)/C(=C/c1ccc2c(c1)c1ccccc1n2C)NC(=O)c1ccccc1 showed an IC50 of 4240 nM.
COc1ccc(CCNC(=O)CCOc2cc(C)ccc2C)cc1OC was tested, and the IC50 was 4550 nM.
With CCC(C)(C)NC(=O)C(c1ccc(OC)cc1)N(Cc1cccs1)C(=O)CCC(=O)Nc1cc(C)on1 (stereo not drawn) the IC50 was 2240 nM.
Cc1ccc(CNC(=O)CCCc2c[nH]c3ccccc23)cc1 was tested, and the IC50 was 11200 nM (inactive).
Cc1ccc(-c2c(C)nn3c(N4CCOCC4)cc(C)nc23)cc1 was tested, and the IC50 was 633 nM.
In the case of COc1ccc(C(C(=O)NC(C)(C)C)N(CCC(C)C)C(=O)CCC(=O)Nc2cc(C)on2)cc1 (stereo not drawn), the IC50 is reported as 1200 nM.
CCOc1ccc(CCNC(=O)COC(=O)/C=C/c2ccc(C)o2)cc1OCC was tested, and the IC50 was 7620 nM (inactive).
CCOc1ccc(CCNC(=O)CN2C(=O)NC3(CCCC3)C2=O)cc1OCC was tested, and the IC50 was 1070 nM.
With CCc1ccc(NC(=O)CSc2nnc(C)c(=O)n2N)cc1 the IC50 was 1480 nM.
CCOc1ccc(CCNC(=O)CCS(=O)(=O)c2ccc(Br)cc2)cc1OCC showed an IC50 of 3270 nM.
O=C(NC1CCCc2c1cnn2-c1cc(F)cc(F)c1)c1ccccn1 (stereo not drawn) was tested, and the IC50 was 1550 nM.
COc1cccc(NC(=O)CSc2nc3ccccc3nc2N2CCCC2)c1 was tested, and the IC50 was 5260 nM (inactive).
Work on COc1ccc2c(c1)c(CC(=O)Nc1ccc(C)cc1)c(C)n2C(=O)c1ccc(Cl)cc1 yielded an IC50 of less than 500 nM.
With CCOc1ccc(C(C)NC(=O)Cc2ccccc2)cc1OCC (stereo not drawn) the IC50 was > 32000 nM (inactive).
With CCCCn1c(=O)[nH]c(=O)c2c1nc(-c1ccc(-c3ccccc3)cc1)n2C the IC50 was 9970 nM (inactive).
CCOc1ccc(CN(C)C(=O)CNC(=O)c2ccc(Br)o2)cc1OC showed an IC50 of 3880 nM.
For CC(C)OC(=O)/C(=C/c1ccc2c(c1)c1ccccc1n2C)NC(=O)c1ccccc1, the IC50 was 1800 nM.
Molecule CCOc1ccc(NC(=O)CCSc2nc3c(c(CC)c2C#N)C(=O)CC(C)(C)C3)cc1 has an IC50 of 1770 nM.
With Cc1cc(C)c(C(=O)NC2CCCc3c2cnn3-c2cccc(C)c2C)o1 (stereo not drawn) the IC50 was 21600 nM (inactive).
In the case of COc1cc(NC(=O)c2ccco2)c(OC)cc1NC(=O)CCC(=O)Nc1cc(C)cc(C)c1, the IC50 is reported as less than 500 nM.
Work on CCC(C)(C)NC(=O)C(c1ccc(OC)cc1)N(Cc1ccccc1)C(=O)CCC(=O)Nc1cc(C)on1 (stereo not drawn) yielded an IC50 of 3420 nM.
Molecule CCOc1ccc(CCNC(=O)CSc2cc(=O)n(C)c3ccccc23)cc1OCC has an IC50 of 823 nM.
CCCc1nc2ccccc2c(C(=O)OC(C)C(=O)NCc2ccc3c(c2)OCO3)c1CC (stereo not drawn) showed an IC50 of 1970 nM.
For CCOc1ccc(CCNC(=O)CCNC(=O)c2ccccc2Cl)cc1OCC, the IC50 was 5880 nM (inactive).
Cc1ccc(-n2nc3c(=O)n(C(C)C(=O)NCCC4=CCCCC4)nc(C)c3c2C)cc1 (stereo not drawn) gave an IC50 of 3870 nM.
With COc1ccc(C)cc1NC(=O)C/C(C)=N/NC(=O)Cc1cccc2ccccc12 the IC50 was 13800 nM (inactive).
COc1ccc2c(c1)c(CC(=O)Nc1ccc(C(C)=O)cc1)c(C)n2C(=O)c1ccc(Cl)cc1 was tested, and the IC50 was 2880 nM.
